Paper PMC5741288 (Pain Reports, 2016)

Test system: dermal blood flow (flare)
Test: Topical capsaicin alone, flare response in anesthetized rats
Assay type: in vivo, Sprague Dawley rats
Method in brief: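 Isoflurane-anaesthetised rats had clipped lower abdominal skin and an O-ring placed by a preliminary Doppler image. Capsaicin (0.1–3 mg) or vehicle (30% ethanol, Tween, sterile water) was pipetted into the ring. Dermal blood flow was scanned by laser Doppler imager every 15 min for 120 min. Change from baseline flux was computed every 15 min.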

Compound: COc1cc(CNC(=O)CCCC/C=C/C(C)C)ccc1O [Capsaicin]
- Flare response (0.1 mg topical): did not produce any increase in flare
- Flare response (0.3 mg topical, peaked 30 minutes after application): transient increase in flare
- Flare response (1 mg topical, larger concentrations did not increase flare further): greatest amount of flare
